SENP7 inh – inhibitors of human SENP7 protease | Q9BQF6 | recombinant SENP7, Z-RLRGG-aminoluciferin luminescence, 40 min | inhibition, % at 5 µM | actives 1.5% (n = 330,000) | AID 434973;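 active means inhibition above about 50% at the single test dose, limit read from the data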;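 further: plate controls were DMSO with enzyme for no effect and no enzyme buffer wells for full effect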
Target sequence (Q9BQF6 706-1050 limits assumed): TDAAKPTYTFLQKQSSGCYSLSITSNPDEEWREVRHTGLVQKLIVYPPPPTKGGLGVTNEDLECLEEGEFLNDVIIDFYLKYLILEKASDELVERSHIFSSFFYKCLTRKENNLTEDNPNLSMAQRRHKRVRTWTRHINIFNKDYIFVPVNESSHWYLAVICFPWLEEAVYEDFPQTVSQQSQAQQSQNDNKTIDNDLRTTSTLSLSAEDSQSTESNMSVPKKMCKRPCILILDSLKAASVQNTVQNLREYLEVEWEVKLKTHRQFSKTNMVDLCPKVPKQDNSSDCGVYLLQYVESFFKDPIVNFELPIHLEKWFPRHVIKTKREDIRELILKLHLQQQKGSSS
SENP8 block-1 – SENP8 protease inhibition; purified SENP8, Z-RLRGG-aminoluciferin cleavage, luminescence; inhibition, % at 10 µM; actives 1.2% (n = 330,000); in the data active means inhibition above about 50%
SENP6 block – SENP6 protease inhibition | Q9GZR1 | Recombinant SENP6 catalytic domain, aminoluciferin luminescence | inhibition, % at 10 µM | actives 1.8% (n = 330,000) | AID 2599;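 active means inhibition above about 50% at the single tested dose, limit read from the data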;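 further: plate controls were DMSO wells with enzyme for no effect and DMSO wells lacking enzyme for full effect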
SENP1 inh – inhibitors of human SENP1 SUMO protease catalytic domain; actives 0.21% (n = 360,000); recombinant SENP1 catalytic domain, CyPet-SUMO1-YPet FRET cleavage; Q9P0U3; inhibition, % at 10 µM;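 active means inhibition at least 30% at 10 µM, raw YFP signal under a set limit, fluorescence ratio 0.5 to 1.5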;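 further: 0% = enzyme with DMSO and 100% = no enzyme wells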
Target sequence (Q9P0U3 419-644 limits assumed): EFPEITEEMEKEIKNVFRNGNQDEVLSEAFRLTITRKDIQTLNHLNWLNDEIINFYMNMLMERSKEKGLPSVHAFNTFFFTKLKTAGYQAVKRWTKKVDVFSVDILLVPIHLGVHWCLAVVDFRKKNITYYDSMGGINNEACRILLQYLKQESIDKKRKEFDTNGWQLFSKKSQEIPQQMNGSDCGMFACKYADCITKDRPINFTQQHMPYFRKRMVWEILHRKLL
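Assay system – human recombinant His6-tagged SENP1 catalytic domain enzyme · Input – SENP1 enzyme, 20 pM final · Buffer or medium – Tris pH 8 buffer plus EDTA, NaCl, BME, BSA, NP40, catalase · Schedule – 50 min reaction at room temperature · Technique – FRET read of cyan and yellow fluorescence · Control set – no-enzyme wells low, DMSO-plus-enzyme wells high control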
SENP8 block-2 – inhibitors of human SENP8 protease. inhibition, % at 20 µM. AID 602440. recombinant SENP8, Nedd8 substrate fluorescence. actives 0.64% (n = 360,000). Q96LD8; in the data active means inhibition mostly above about 40%, no sharp cut-off; inactive means mostly below about 27%
SENP8 confirm – confirmation of human SENP8 protease inhibitors; Recombinant SENP8, Z-RLRGG-aminoluciferin luminescence, 60 min; shares compounds with SENP7 inh; inhibition, % at 12.5 µM; actives 40% (n = 6,200);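 active means mean inhibition across replicates above about 50%, limit read from the data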
SENP6 conf – confirmation of human SENP6 protease inhibitors | recombinant SENP6, Z-RLRGG-aminoluciferin luminescence | actives 58% (n = 6,200) | shares compounds with SENP7 inh | AID 488915 | inhibition, % at 12.5 µM
SENP7 confirm – human SENP7 inhibition, confirmed; inhibition, % at 12.5 µM; recombinant SENP7, Z-RLRGG-aminoluciferin luminescence, 40 min; AID 488917; shares compounds with SENP7 inh; actives 69% (n = 6,200)
Casp3 SENP sel – caspase-3 inhibition (SENP selectivity assay); shares compounds with SENP7 inh; purified caspase-3, Z-DEVD-aminoluciferin luminescence, 60 min; inhibition, % at 12.5 µM; actives 60% (n = 6,200); AID 488918;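 active means mean inhibition above about 50%, limit read from the data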;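 further: plate controls were enzyme with DMSO for no effect and wells without caspase-3 for full effect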
Luc interf – luminescence interference (SENP counter-screen); shares compounds with SENP7 inh; Pre-incubated SENP8/Z-RLRGG-aminoluciferin, luciferase luminescence interference; inhibition, % at 12.5 µM; actives 39% (n = 6,200);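 active means mean inhibition above about 50% when retested at one dose, limit read from the data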;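 further: plate controls were DMSO wells with completed reaction for no effect and substrate without enzyme for full effect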
The depositor's hits bear a star; i = inactive; x = no result given. Only some compounds are listed: those with a hit (about 2.5% of all), similar ones and a draw of the others.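 How the source made its calls, unless noted: active means mean inhibition above about 50% in the one-dose retest (limit read from the data); inactive means the rest.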

SMILES | SENP7 inh | SENP8 block-1 | SENP6 block | SENP1 inh | SENP8 block-2 | SENP8 confirm | SENP6 conf | SENP7 confirm | Casp3 SENP sel | Luc interf
Nc1ccc(-c2nnc(-c3ccc(N)cc3)o2)cc1 | 7 | -11 | 1 | -19 | -302 | x | x | x | x | x
Cc1cc(C2=NNC(=NC3CC3)SC2)c(C)n1-c1ccccc1F | 17 | 80* | 33 | -1 | -3 | 6 | 93* | 100* | 93* | 60*
COCCCn1c(SCC(=O)N2CCOCC2)nc2cc(Cl)ccc2c1=O | 1 | -15 | -6 | 1 | 5 | x | x | x | x | x
Cc1ccc(C(=O)Nc2ccccc2Cl)cc1 | 58* | 45 | 69* | -2 | 1 | 50* | 55* | 86* | 78* | 55*
Cc1ccc(-c2nc3ccsc3c(=O)o2)cc1 | 52* | -13 | 55* | 6 | 27 | 37 | 30 | 67* | 16 | 56*
O=C(O)c1cccc(NC(=S)N/N=C/c2cccc(O)c2)c1 | -2 | 6 | -2 | 2 | -9 | x | x | x | x | x
C/C(=N\NC(=O)Cc1ccccc1)c1ccc(Cl)s1 | -9 | -3 | -6 | 2 | 5 | x | x | x | x | x
Oc1ccccc1-c1cc(-c2ccccc2)no1 | 96* | 86* | 84* | 2 | -44 | 87* | 88* | 101* | 84* | 64*
O=C(NC(=S)Nc1nc2ccc(F)cc2s1)c1ccco1 | 62* | 12 | 69* | -2 | 12 | 13 | 13 | 10 | 4 | 2
Oc1cccc(/C=N/N=C/c2cccc(O)c2O)c1O | 94* | 92* | 96* | 4 | 20 | 94* | 94* | 100* | 92* | 27
Cc1ccc(NC(=O)c2ccccc2)cc1 | 50* | 12 | -5 | 1 | 14 | 42 | 42 | 78* | 72* | 54*
Cc1c(C=O)c(Cl)n(C)c(=O)c1C#N | 74* | 41 | 2 | -101 | -46 | 17 | 22 | 9 | 2 | 2
COc1ccccc1C(=O)Nc1nnc(-c2ccco2)s1 | -9 | -6 | -24 | 2 | -329 | x | x | x | x | x
COc1cccc(NC(=O)c2ccc3c(c2)OCO3)c1 | 96* | 88* | 93* | 0 | 29 | -1 | 90* | 100* | 95* | 90*
Brc1ccc(-c2cn3nc4c(nc3n2)CCCC4)cc1 | 20 | 74* | 70* | -15 | -406 | 38 | 66* | 60* | 43 | 10
CC(C)(C)NC(=O)C(=O)NNC(=O)c1cccc(F)c1 | 1 | -7 | -6 | 3 | 19 | x | x | x | x | x
Cc1c(NC(=O)COC(=O)c2cccc(F)c2)c(=O)n(-c2ccccc2)n1C | x | x | x | 3 | 14 | x | x | x | x | x
CC1CCc2nc(NC(=O)c3ccco3)sc2C1 (stereo unspecified) | 80* | 79* | 87* | -2 | 2 | 88* | 88* | 98* | 89* | 46
COc1ccc(-c2csc(NC(=O)c3ccc(C(C)(C)C)cc3)c2C(=O)O)cc1 | 11 | -2 | -8 | x | x | x | x | x | x | x
O=C(CSc1ncccc1-c1nc2ccccc2[nH]1)N1CCc2ccccc21 | 55* | -11 | 0 | -5 | -179 | 4 | -2 | 16 | 11 | 6
O=C1/C(=C\c2ccc(O)c(O)c2)SC(=S)N1Cc1ccccc1 | -8 | 47 | 55* | -26 | 36* | 70* | 69* | 72* | 18 | 49
COc1ccc(OC)c2c(C)cc(N3CCN(C(=O)c4ccc(Cl)cc4)CC3)nc12 | 24 | 42 | 69* | -14 | -300 | 12 | 5 | 5 | 3 | -3
COc1cccc(C(=O)/C=C/Nc2ccc(NC(C)=O)cc2)c1 | 87* | 79* | 93* | -27 | -98 | 90* | 89* | 98* | 87* | 89*
c1c2c(cc3sc(N4CCCCC4)nc13)OCO2 | 99* | 96* | 101* | -91 | -9 | 97* | 99* | 103* | 98* | 95*
c1ccc2c(c1)Cn1nnnc1-2 | -12 | -8 | 3 | 3 | 2 | x | x | x | x | x
SMILES | SENP7 inh | SENP8 block-1 | SENP6 block | SENP1 inh | SENP8 block-2 | SENP8 confirm | SENP6 conf | SENP7 confirm | Casp3 SENP sel | Luc interf
COc1ccc(N=CC2=C(O)c3ccccc3C2=O)cc1 | 99* | 93* | 95* | 3 | 46* | 4 | 67* | 28 | 89* | 19
Cc1occc1C(=O)Nc1ccc2c(c1)CCC2 | 93* | 86* | 91* | -2 | 5 | 92* | 92* | 99* | 94* | 92*
CCNCc1ccccc1OCc1ccccc1 | -3 | -6 | -7 | -1 | -1 | x | x | x | x | x
CNc1c(NS(=O)(=O)c2ccc(C3CCCCC3)cc2)c(=O)oc2ccccc12 | -3 | -1 | -29 | 2 | -293 | x | x | x | x | x
Cc1cccc(NC(=O)COc2ccc3oc4c(c3c2)CCCC4)n1 | 4 | -1 | -4 | 2 | -15 | x | x | x | x | x
CCN(Cc1ccccc1)c1ccc(N=Nc2nn(C)c(C)c2[N+](=O)[O-])cc1 | -4 | 3 | -32 | 5 | 39 | x | x | x | x | x
O=c1oc(/C=C/c2ccccc2)nc2sc3c(c12)CCC3 | 5 | 21 | 65* | -22 | 22 | -20 | -20 | -4 | 17 | -5
O=C(NC(Cc1ccccc1)C(=O)O)C1CCN(S(=O)(=O)c2ccccc2C(F)(F)F)CC1 (stereo unspecified) | -4 | -1 | 9 | 0 | 7 | x | x | x | x | x
CCn1c(=O)c2c(nc(SCC(=O)Nc3ccccc3)n2C)n(C)c1=O | 5 | -1 | 7 | 0 | 16 | x | x | x | x | x
O=C(C(Br)=Cc1ccccc1)c1ccccc1 | x | x | x | 3 | 12 | x | x | x | x | x
CCOc1ccc(S(=O)(=O)Nc2cccc(C(=O)NCCCn3ccnc3)c2)cc1 | -4 | -13 | -2 | 2 | 6 | x | x | x | x | x
Cc1ccccc1C(=O)NNC(=O)C1CC(=O)N(c2ccc3c(c2)OCCO3)C1 (stereo unspecified) | 12 | 0 | 11 | -1 | 16 | x | x | x | x | x
O=C(O/N=C1\CCCc2ccccc21)c1ccc(F)cc1 | 95* | 72* | 78* | 3 | 9 | 11 | 55* | 26 | 42 | 14
